Data from ChEMBL document CHEMBL1122309 (J Med Chem, 1983).

Legend:
[1] = target: T1, Aromatase (Homo sapiens, UniProt P11511); test: Inhibition of human placental aromatase Cytochrome P450 19A1; none
T1 sequence (P11511 whole entry): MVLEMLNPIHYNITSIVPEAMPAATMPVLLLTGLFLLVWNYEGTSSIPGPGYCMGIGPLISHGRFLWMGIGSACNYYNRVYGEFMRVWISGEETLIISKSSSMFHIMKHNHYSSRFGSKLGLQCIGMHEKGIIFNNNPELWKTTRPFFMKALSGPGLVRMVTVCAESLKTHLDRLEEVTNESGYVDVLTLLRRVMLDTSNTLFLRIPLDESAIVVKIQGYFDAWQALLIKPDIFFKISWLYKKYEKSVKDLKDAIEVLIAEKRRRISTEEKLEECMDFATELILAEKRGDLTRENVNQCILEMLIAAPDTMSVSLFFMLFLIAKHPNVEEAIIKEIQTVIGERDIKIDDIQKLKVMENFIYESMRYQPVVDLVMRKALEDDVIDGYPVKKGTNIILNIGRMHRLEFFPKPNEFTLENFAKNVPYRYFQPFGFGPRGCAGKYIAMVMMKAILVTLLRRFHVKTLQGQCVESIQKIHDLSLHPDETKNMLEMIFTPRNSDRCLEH

[2] = target: T2, Cholesterol side-chain cleavage enzyme, mitochondrial (Bos taurus, UniProt P00189); test: Inhibition of bovine cholesterol side-chain cleavage desmolase, cytochrome P450 11A1; none; details: cattle
T2 sequence (P00189 whole entry): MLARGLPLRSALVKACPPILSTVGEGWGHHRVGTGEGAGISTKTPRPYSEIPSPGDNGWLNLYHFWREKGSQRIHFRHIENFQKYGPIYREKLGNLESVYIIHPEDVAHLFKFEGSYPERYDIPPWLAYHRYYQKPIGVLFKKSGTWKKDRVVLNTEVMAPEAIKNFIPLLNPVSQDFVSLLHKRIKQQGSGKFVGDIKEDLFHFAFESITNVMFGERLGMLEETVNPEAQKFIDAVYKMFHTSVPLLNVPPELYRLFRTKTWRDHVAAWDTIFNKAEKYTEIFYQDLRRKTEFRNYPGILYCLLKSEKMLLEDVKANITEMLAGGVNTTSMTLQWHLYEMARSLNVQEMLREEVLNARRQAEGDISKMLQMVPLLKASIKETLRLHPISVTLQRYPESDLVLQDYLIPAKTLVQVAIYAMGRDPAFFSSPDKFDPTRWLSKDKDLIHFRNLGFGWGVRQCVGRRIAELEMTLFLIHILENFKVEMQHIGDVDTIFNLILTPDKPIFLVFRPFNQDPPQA
Outline: (§1)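 Enzyme source was the mitochondrial fraction of bovine adrenal cortex, stored at -70 °C. Substrate [14C]cholesterol; [14C]isocaproic acid released was measured. Inhibitors were added in 10 μL ethanol (ethanol alone in controls) to a 1.0 mL assay and preincubated 5 min at 30 °C. The reaction was started with 1 mg mitochondrial protein and sampled at 2, 4 and 6 min. Result given as % of control rate; apparent Ki from Lineweaver-Burk plots.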

[3] = target: T2, Cholesterol side-chain cleavage enzyme, mitochondrial; test: (§2) Inhibition of bovine cholesterol side-chain cleavage desmolase, cytochrome P450 11A1; set-up: concentration or dose not given beside the values; details: cattle; outline: as §1
[4] = target: T2, Cholesterol side-chain cleavage enzyme, mitochondrial; test: as §2; details: cattle; outline: as §1

In the case of `CCC1(c2ccc(N)c(O)c2)CCC(=O)NC1=O` (stereo not drawn), the Inhibition [1] is reported as “Not Active” and the Inhibition [2] is reported as “Not Active”.

Compound `CCC1(c2ccc(N)cc2)CC(N)C(=O)NC1=O` (stereo not drawn) has an Inhibition [3] of 45%.

`CCC1(c2ccc(N)cc2)CCC(=O)N(N)C1=O` (stereo not drawn) gave an Inhibition [3] of 50%.

For `CCC1(c2ccc(NC(C)=O)cc2)CCC(=O)NC1=O` (stereo not drawn), the Inhibition [1] was “Not Active” and the Inhibition [2] was “Not Active”.

Compound `CCC1(c2cccc(N)c2)CCC(=O)NC1=O` (stereo not drawn) has an Inhibition [4] of 13%.

`CCC1(c2ccc(NC=O)cc2)CCC(=O)NC1=O` (stereo not drawn) gave an Inhibition [3] of 12%.

For `CCC1(c2ccc(O)c([N+](=O)[O-])c2)CCC(=O)NC1=O` (stereo not drawn), the Inhibition [1] was “Not Active” and the Inhibition [2] was “Not Active”.

`CCC1(c2ccc(O)c(N)c2)CCC(=O)NC1=O` (stereo not drawn) was tested, and the Inhibition [1] was “Not Active” and the Inhibition [3] was 35%.

In the case of `CCC1(c2ccc([N+](=O)[O-])cc2)CCC(=O)NC1=O` (stereo not drawn) [4-NITROGLUTETHIMIDE], the Inhibition [3] is reported as 20%.

Work on `CCC1(c2ccc(N)cc2)CCC(=O)NC1=O` (stereo not drawn) [AMINOGLUTETHIMIDE] yielded an Inhibition [3] of 85%.

With `CCC1(c2ccccc2)CCC(=O)NC1=O` (stereo not drawn) [GLUTETHIMIDE] the Inhibition [1] was “Not Active” and the Inhibition [2] was “Not Active”.

In the case of `CCC1(c2ccc(O)cc2)CCC(=O)NC1=O` (stereo not drawn) [P-HYDROXYGLUTETHIMIDE], the Inhibition [1] is reported as “Not Active” and the Inhibition [2] is reported as “Not Active”.
